Measurements as given in the M2OR odorant receptor database.
Changes are numbered by the printed parent chain.

Assays:
Conditions in all cases: stereoisomer not certain
OR4S2 (Homo sapiens) = biological target: T1, OR4S2 (Homo sapiens) (UniProt Q8NH73)
T1 sequence (whole entry): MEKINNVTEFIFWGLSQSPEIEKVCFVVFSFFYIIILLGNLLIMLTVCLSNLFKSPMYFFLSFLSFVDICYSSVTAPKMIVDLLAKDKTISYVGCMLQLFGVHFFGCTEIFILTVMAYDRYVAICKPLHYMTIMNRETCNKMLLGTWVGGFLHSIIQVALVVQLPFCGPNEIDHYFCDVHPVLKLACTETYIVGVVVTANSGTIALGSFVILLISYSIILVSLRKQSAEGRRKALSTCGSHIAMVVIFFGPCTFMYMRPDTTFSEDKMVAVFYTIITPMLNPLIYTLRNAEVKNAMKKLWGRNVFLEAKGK
Method in brief: (§1)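 Values were gathered from published papers (main text and supplementary material), with extra details requested from the original authors when needed, and checked for typos and inconsistencies. Each receptor–molecule pair is called responsive (active) if the original authors judged the measured signal statistically different from baseline, and non-responsive (inactive) otherwise. Assay methods varied by source, often transient mammalian cell-line luciferase assays. Recorded details include cell line, G-protein, co-transfected protein and tags.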

OR4X1 (Homo sapiens) = biological target: T2, OR4X1 (Homo sapiens) (UniProt Q8NH49)
T2 sequence (whole entry): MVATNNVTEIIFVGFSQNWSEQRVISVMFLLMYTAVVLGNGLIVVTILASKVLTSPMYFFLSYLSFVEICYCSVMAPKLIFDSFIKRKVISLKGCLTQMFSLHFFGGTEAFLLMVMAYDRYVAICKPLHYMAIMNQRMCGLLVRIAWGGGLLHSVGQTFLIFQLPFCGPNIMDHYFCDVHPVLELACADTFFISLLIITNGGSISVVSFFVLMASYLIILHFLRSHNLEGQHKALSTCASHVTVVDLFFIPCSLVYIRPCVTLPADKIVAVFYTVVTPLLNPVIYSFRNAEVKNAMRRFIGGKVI
Method in brief: as §1

OR4X2 (Homo sapiens) = biological target: T3, OR4X2 (Homo sapiens) (UniProt Q8NGF9)
T3 sequence (whole entry): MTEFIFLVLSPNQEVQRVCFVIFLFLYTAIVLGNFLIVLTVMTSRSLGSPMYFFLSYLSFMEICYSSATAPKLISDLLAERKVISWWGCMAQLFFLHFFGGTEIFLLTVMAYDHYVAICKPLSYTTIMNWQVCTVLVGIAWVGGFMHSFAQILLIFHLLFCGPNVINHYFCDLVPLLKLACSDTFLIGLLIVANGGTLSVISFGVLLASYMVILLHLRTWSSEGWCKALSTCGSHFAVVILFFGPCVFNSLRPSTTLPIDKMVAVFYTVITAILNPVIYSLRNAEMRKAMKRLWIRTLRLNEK
Method in brief: as §1

OR51A2 (Homo sapiens) = biological target: T4, OR51A2 (Homo sapiens) (UniProt Q8NGJ7)
T4 sequence (whole entry): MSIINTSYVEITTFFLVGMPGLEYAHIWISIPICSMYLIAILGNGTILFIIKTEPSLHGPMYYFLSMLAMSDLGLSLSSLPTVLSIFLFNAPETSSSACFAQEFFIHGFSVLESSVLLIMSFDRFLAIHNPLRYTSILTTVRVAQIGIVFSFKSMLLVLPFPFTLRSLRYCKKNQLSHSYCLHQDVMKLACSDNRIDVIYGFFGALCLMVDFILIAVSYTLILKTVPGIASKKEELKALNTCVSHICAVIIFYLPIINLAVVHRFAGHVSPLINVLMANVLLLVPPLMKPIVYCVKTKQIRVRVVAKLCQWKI
Method in brief: as §1

OR51A4 (Homo sapiens) = biological target: T5, OR51A4 (Homo sapiens) (UniProt Q8NGJ6)
T5 sequence (whole entry): T4 sequence (whole entry) with G59E, T94I, S97N, S167N, P227L, E235Q, G267R, M288T, K289N, W311R
Method in brief: as §1

OR51A7 (Homo sapiens) = biological target: T6, OR51A7 (Homo sapiens) (UniProt Q8NH64)
T6 sequence (whole entry): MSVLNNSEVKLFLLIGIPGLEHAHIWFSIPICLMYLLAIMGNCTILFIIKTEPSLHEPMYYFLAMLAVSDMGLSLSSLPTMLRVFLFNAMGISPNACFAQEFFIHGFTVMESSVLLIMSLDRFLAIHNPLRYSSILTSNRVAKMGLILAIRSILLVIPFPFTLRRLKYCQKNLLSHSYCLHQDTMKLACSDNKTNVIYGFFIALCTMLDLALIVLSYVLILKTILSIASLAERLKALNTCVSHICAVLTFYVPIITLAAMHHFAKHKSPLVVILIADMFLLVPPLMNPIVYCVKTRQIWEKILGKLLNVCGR
Method in brief: as §1

OR51B2 (Homo sapiens) = biological target: T7, OR51B2 (Homo sapiens) (UniProt Q9Y5P1)
T7 sequence (whole entry): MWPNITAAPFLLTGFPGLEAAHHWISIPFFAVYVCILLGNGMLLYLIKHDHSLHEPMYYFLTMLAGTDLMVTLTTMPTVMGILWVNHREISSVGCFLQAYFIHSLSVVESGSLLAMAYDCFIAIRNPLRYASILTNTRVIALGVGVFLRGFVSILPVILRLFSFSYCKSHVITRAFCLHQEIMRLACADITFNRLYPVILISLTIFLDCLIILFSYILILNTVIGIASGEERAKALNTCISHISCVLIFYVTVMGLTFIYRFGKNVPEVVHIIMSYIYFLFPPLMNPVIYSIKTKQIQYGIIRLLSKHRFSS
Method in brief: as §1

OR51B4 (Homo sapiens) = biological target: T8, OR51B4 (Homo sapiens) (UniProt Q9Y5P0)
T8 sequence (whole entry): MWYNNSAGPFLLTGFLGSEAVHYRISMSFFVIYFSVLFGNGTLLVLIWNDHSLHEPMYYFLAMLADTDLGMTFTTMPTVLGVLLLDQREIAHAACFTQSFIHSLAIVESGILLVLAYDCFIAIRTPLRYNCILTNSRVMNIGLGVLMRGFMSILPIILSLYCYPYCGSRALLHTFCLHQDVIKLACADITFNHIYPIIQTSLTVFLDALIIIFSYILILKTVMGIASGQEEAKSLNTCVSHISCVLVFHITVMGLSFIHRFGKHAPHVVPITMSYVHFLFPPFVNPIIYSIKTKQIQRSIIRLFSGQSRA
Method in brief: as §1

OR51B5 (Homo sapiens) = biological target: T9, OR51B5 (Homo sapiens) (UniProt Q9H339)
T9 sequence (whole entry): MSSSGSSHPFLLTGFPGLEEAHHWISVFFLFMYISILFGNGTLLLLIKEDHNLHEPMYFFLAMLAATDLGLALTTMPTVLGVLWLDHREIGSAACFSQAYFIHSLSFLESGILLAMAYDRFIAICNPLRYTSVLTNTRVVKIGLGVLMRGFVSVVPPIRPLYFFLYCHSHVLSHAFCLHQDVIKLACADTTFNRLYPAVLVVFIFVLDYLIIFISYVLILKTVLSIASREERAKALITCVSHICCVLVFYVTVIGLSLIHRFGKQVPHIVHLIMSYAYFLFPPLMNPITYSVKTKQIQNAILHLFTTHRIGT
Method in brief: as §1

OR51B6 (Homo sapiens) = biological target: T10, OR51B6 (Homo sapiens) (UniProt Q9H340)
T10 sequence (whole entry): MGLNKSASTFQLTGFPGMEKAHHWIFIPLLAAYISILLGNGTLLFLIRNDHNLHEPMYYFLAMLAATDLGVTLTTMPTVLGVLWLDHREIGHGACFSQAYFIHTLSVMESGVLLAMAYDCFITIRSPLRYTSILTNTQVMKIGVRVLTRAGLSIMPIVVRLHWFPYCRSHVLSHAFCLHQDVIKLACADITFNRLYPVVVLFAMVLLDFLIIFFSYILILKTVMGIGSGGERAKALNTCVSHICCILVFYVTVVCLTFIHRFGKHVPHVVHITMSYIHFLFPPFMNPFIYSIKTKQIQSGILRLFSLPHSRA
Method in brief: as §1

OR51D1 (Homo sapiens) = biological target: T11, OR51D1 (Homo sapiens) (UniProt Q8NGF3)
T11 sequence (whole entry): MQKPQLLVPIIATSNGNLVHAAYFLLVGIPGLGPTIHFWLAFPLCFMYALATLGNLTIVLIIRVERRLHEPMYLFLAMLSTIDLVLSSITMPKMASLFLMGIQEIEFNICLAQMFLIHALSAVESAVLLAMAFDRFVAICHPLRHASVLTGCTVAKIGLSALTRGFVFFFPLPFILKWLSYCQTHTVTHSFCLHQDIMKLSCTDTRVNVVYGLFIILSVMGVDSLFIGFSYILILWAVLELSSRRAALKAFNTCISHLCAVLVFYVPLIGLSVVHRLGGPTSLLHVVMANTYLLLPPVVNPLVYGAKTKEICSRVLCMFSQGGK
Method in brief: as §1

OR51E2 (Homo sapiens) = biological target: T12, OR51E2 (Homo sapiens) (UniProt Q9H255)
T12 sequence (whole entry): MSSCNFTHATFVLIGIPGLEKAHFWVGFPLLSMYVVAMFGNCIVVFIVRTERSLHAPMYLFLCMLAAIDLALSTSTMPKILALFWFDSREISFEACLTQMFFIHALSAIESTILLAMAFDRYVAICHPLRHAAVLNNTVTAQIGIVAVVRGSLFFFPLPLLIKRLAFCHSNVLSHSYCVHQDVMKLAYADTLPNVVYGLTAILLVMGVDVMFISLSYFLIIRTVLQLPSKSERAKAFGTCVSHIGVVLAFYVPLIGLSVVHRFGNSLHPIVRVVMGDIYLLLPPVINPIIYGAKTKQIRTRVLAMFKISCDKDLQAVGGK
Method in brief: as §1

OR51F1 (Homo sapiens) = biological target: T13, OR51F1 (Homo sapiens) (UniProt A6NGY5)
T13 sequence (whole entry): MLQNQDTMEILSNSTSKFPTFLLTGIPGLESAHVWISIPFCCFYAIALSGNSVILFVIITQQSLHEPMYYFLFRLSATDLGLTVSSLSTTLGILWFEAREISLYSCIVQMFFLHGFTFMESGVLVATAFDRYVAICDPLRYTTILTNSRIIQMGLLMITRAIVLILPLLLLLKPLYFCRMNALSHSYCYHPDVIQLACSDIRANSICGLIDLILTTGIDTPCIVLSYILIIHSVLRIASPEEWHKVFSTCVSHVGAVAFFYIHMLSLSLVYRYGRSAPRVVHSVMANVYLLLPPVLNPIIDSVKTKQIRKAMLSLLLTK
Method in brief: as §1

OR51F2 (Homo sapiens) = biological target: T14, OR51F2 (Homo sapiens) (UniProt Q8NH61)
T14 sequence (whole entry): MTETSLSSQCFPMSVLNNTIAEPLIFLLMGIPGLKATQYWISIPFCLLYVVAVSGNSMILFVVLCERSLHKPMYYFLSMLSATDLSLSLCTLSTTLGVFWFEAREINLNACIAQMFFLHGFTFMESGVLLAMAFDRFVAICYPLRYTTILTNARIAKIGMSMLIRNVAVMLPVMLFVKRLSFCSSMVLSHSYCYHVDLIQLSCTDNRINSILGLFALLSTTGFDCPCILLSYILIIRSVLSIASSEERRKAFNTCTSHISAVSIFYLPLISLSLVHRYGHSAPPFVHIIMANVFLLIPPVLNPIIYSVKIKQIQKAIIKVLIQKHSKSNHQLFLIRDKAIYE
Method in brief: as §1

OR51G1 (Homo sapiens) = biological target: T15, OR51G1 (Homo sapiens) (UniProt Q8NGK1)
T15 sequence (whole entry): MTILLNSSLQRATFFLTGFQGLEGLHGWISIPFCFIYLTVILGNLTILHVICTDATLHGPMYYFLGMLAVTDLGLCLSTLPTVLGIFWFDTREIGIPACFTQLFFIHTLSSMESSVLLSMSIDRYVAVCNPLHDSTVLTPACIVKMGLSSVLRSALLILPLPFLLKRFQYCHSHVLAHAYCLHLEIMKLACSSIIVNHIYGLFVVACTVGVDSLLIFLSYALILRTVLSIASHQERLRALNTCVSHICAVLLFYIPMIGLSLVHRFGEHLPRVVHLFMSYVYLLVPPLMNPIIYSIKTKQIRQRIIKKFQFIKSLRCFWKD
Method in brief: as §1

OR51G2 (Homo sapiens) = biological target: T16, OR51G2 (Homo sapiens) (UniProt Q8NGK0)
T16 sequence (whole entry): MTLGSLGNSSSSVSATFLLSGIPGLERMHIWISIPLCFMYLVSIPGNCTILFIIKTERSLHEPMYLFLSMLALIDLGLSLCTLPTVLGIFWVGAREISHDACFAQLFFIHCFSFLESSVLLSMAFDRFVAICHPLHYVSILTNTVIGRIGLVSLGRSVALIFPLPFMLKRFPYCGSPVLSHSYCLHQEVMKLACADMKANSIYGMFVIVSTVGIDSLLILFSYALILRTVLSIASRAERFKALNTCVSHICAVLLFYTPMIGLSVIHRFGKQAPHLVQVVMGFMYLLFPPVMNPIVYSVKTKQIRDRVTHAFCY
Method in brief: as §1

OR51H1 (Homo sapiens) = OR51H1 (Homo sapiens) (UniProt Q8NH63)
Sequence of OR51H1 (Homo sapiens) (Q8NH63 whole entry): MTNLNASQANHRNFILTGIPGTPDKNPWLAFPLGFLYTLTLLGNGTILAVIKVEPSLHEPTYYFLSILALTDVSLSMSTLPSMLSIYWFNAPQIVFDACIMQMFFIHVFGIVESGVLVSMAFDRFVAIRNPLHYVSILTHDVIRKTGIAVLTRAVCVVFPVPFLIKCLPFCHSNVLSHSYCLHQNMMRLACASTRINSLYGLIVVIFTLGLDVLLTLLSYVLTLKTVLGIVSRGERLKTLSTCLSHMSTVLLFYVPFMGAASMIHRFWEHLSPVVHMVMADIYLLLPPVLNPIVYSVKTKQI
Method in brief: as §1

OR51I1 (Homo sapiens) = biological target: T17, OR51I1 (Homo sapiens) (UniProt Q9H343)
T17 sequence (whole entry): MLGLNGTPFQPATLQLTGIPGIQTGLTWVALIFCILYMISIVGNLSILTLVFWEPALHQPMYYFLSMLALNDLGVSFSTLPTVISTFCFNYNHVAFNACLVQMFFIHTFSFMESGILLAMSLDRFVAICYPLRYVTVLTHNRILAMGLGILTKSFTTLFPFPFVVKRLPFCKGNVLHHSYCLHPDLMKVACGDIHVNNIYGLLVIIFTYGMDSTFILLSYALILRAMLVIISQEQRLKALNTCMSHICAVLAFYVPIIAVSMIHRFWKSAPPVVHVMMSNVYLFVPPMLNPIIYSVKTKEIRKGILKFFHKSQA
Method in brief: as §1

Measured: odorant receptor agonist call

CC(=O)c1c(C)c([N+](=O)[O-])c(C(C)(C)C)c([N+](=O)[O-])c1C
inactive: all assays above
